Data from ChEMBL document CHEMBL1806473, “Structure-based optimization of click-based histone deacetylase inhibitors” (Eur J Med Chem, 2011).

Experiments:
SK-MEL-5 [1] = test: Cytotoxicity against human SK-MEL-5 cells; type: cell-based
NCI-H226 [2] = test: Antiproliferative activity against human NCI-H226 cells by SRB assay; type: functional
Procedure, shortened: (§1)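 Tested in the NCI in vitro human tumor cell line screen, run by the National Cancer Institute. Each compound was given at five concentrations (100, 10, 1.0, 0.1 and 0.01 μM). GI50 is the drug concentration that reduces growth of treated cells to half that of control cells during drug incubation, judged from the SRB signal.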

TK-10 = test: Antiproliferative activity against human TK10 cells by SRB assay; type: functional
Procedure, shortened: (§2)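 Cell growth was tested in the NIH in vitro disease-oriented human tumor cell line screen, which NCI ran for these compounds. Compounds were tested at five concentrations (100, 10, 1.0, 0.1 and 0.01 μM), and growth was read by SRB signal. GI50 is the drug concentration that reduces growth of treated cells to half that of control cells during drug incubation.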

HOP-62 = test: Antiproliferative activity against human HOP62 cells by SRB assay; type: functional; procedure, shortened: as §1
HOP-92 [3] = test: Cytotoxicity against human HOP92 cells; type: cell-based
CCRF-CEM = test: Cytotoxicity against human CCRF-CEM cells; type: cell-based
[4] = Antiproliferative activity against human Hs 578T cells by SRB assay; type: functional; procedure, shortened: as §1
Malme-3M [5] = test: Cytotoxicity against human MALME-3M cells; type: cell-based
Procedure, shortened: (§3)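 Tested in the NCI in vitro disease-oriented human tumour cell line screen, with screening performed by NCI. Growth was read by SRB signal over the drug incubation period at five concentrations: 100, 10, 1.0, 0.1 and 0.01 μM. GI50 is the concentration that reduces growth of treated cells to half that of control cells.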

SK-MEL-5 [6] = test: Antiproliferative activity against human SK-MEL-5 cells by SRB assay; type: functional; procedure, shortened: as §1
EKVX = test: Cytotoxicity against human EKVX cells; type: cell-based; procedure, shortened: as §3
SK-MEL-28 [7] = test: Antiproliferative activity against human SK-MEL-28 cells by SRB assay; type: functional; procedure, shortened: as §1
NCI-H460 [8] = test: Antiproliferative activity against human NCI-H460 cells by SRB assay; type: functional; procedure, shortened: as §1
SNB-75 [9] = test: Cytotoxicity against human SNB75 cells; type: cell-based
Procedure, shortened: (§4)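 Screened by NCI in its in vitro disease-oriented human tumour cell line panel. Compounds tested at five concentrations (100, 10, 1.0, 0.1 and 0.01 μM). Growth read by sulforhodamine B (SRB) signal. GI50 is the concentration reducing growth of treated cells to half that of control cells during the drug incubation.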

HOP-92 [10] = test: Antiproliferative activity against human HOP92 cells by SRB assay; type: functional; procedure, shortened: as §1
SW-620 = test: Cytotoxicity against human SW620 cells; type: cell-based; procedure, shortened: as §4
NCI-H322M = test: Antiproliferative activity against human NCI-H322M cells by SRB assay; type: functional; procedure, shortened: as §1
OVCAR-5 [11] = test: Cytotoxicity against human OVCAR5 cells; type: cell-based; procedure, shortened: as §3
T47D [12] = test: Antiproliferative activity against human T47D cells by SRB assay; type: functional; procedure, shortened: as §2
OVCAR-5 [13] = test: Antiproliferative activity against human OVCAR5 cells by SRB assay; type: functional; procedure, shortened: as §1
HL-60(TB) = test: Antiproliferative activity against human HL-60(TB) cells by SRB assay; type: functional; procedure, shortened: as §3
UO-31 [14] = test: Antiproliferative activity against human UO31 cells by SRB assay; type: functional; procedure, shortened: as §2
SNB-19 = test: Cytotoxicity against human SNB19 cells; type: cell-based; procedure, shortened: as §4
HCT-116 = test: Cytotoxicity against human HCT116 cells; type: cell-based; procedure, shortened: as §3
SK-MEL-2 [15] = test: Cytotoxicity against human SK-MEL-2 cells; type: cell-based; procedure, shortened: as §3
NCI-H23 = test: Antiproliferative activity against human NCI-H23 cells by SRB assay; type: functional; procedure, shortened: as §1
PC-3 = test: Cytotoxicity against human PC3 cells; type: cell-based
COLO 205 = test: Cytotoxicity against human COLO205 cells; type: cell-based; procedure, shortened: as §3
A498 = test: Cytotoxicity against human A498 cells; type: cell-based
SF-268 = test: Cytotoxicity against human SF268 cells; type: cell-based; procedure, shortened: as §3
NCI-H522 = test: Antiproliferative activity against human NCI-H522 cells by SRB assay; type: functional; procedure, shortened: as §1
UO-31 [16] = test: Cytotoxicity against human UO31 cells; type: cell-based; procedure, shortened: as §4
SF-295 [17] = test: Antiproliferative activity against human SF295 cells by SRB assay; type: functional; procedure, shortened: as §1
HT-29 = test: Antiproliferative activity against human HT-29 cells by SRB assay; type: functional; procedure, shortened: as §1
HCT-15 = test: Cytotoxicity against human HCT15 cells; type: cell-based; procedure, shortened: as §3
OVCAR-4 = test: Cytotoxicity against human OVCAR4 cells; type: cell-based
Malme-3M [18] = test: Antiproliferative activity against human MALME-3M cells by SRB assay; type: functional; procedure, shortened: as §1
LOX IMVI [19] = test: Antiproliferative activity against human LOXIMVI cells by SRB assay; type: functional; procedure, shortened: as §1
MCF7 = test: Cytotoxicity against human MCF7 cells; type: cell-based
SK-MEL-2 [20] = test: Antiproliferative activity against human SK-MEL-2 cells by SRB assay; type: functional; procedure, shortened: as §1
NCI-H460 [21] = test: Cytotoxicity against human NCI-H460 cells; type: cell-based
KM12 = test: Antiproliferative activity against human KM12 cells by SRB assay; type: functional; procedure, shortened: as §1
T47D [22] = test: Cytotoxicity against human T47D cells; type: cell-based; procedure, shortened: as §4
MDA-MB-435 = test: Cytotoxicity against human MDA-MB-435 cells; type: cell-based
UACC-257 [23] = test: Cytotoxicity against human UACC257 cells; type: cell-based; procedure, shortened: as §4
OVCAR-3 = test: Cytotoxicity against human OVCAR3 cells; type: cell-based; procedure, shortened: as §3
SK-OV-3 [24] = test: Antiproliferative activity against human SKOV3 cells by SRB assay; type: functional; procedure, shortened: as §1
SNB-75 [25] = test: Antiproliferative activity against human SNB75 cells by SRB assay; type: functional; procedure, shortened: as §2
LOX IMVI [26] = test: Cytotoxicity against human LOXIMVI cells; type: cell-based
BT-549 [27] = test: Cytotoxicity against human BT549 cells; type: cell-based
BT-549 [28] = test: Antiproliferative activity against human BT549 cells by SRB assay; type: functional; procedure, shortened: as §1
SF-295 [29] = test: Cytotoxicity against human SF295 cells; type: cell-based; procedure, shortened: as §3
UACC-257 [30] = test: Antiproliferative activity against human UACC257 cells by SRB assay; type: functional; procedure, shortened: as §2
NCI-H226 [31] = test: Cytotoxicity against human NCI-H226 cells; type: cell-based
SK-MEL-28 [32] = test: Cytotoxicity against human SK-MEL-28 cells; type: cell-based
CAKI-1 = test: Cytotoxicity against human Caki1 cells; type: cell-based
Histone deacetylase = test: Inhibition of HDAC in human HeLa cells using Ac-Arg-Gly-Lys(Ac)-AMC as fluorescent substrate after 20 mins by fluorescence assay; type: cell-based
ACHN = test: Cytotoxicity against human ACHN cells; type: cell-based
DU-145 = test: Cytotoxicity against human DU145 cells; type: cell-based; procedure, shortened: as §3
SR = test: Antiproliferative activity against human SR cells by SRB assay; type: functional; procedure, shortened: as §2
OVCAR-8 = test: Antiproliferative activity against human OVCAR8 cells by SRB assay; type: functional; procedure, shortened: as §1
SK-OV-3 [33] = test: Cytotoxicity against human SKOV3 cells; type: cell-based
RXF 393 = test: Antiproliferative activity against human RXF393 cells by SRB assay; type: functional; procedure, shortened: as §1
A549 = test: Antiproliferative activity against human A549 cells by SRB assay; type: functional; procedure, shortened: as §1
SF-539 = test: Cytotoxicity against human SF539 cells; type: cell-based; procedure, shortened: as §3

CC(/C=C/c1ccccc1)n1cc(/C=C/C(=O)NO)nn1 (centres undefined)
LC50 (SK-MEL-5 [1]): 4520 nM | GI50 (NCI-H226 [2]): 2350 nM | GI50 (TK-10): 582 nM | GI50 (HOP-62): 1340 nM | LC50 (HOP-92 [3]): 7530 nM | LC50 (CCRF-CEM): > 100000 nM | GI50 [4]: 692 nM | LC50 (Malme-3M [5]): 51900 nM | GI50 (SK-MEL-5 [6]): 573 nM | LC50 (EKVX): > 100000 nM | GI50 (SK-MEL-28 [7]): 819 nM | GI50 (NCI-H460 [8]): 612 nM | LC50 (SNB-75 [9]): 33900 nM | GI50 (HOP-92 [10]): 677 nM | LC50 (SW-620): 5150 nM | GI50 (NCI-H322M): 1280 nM | LC50 (OVCAR-5 [11]): > 100000 nM | GI50 (T47D [12]): 667 nM | GI50 (OVCAR-5 [13]): 488 nM | GI50 (HL-60(TB)): 269 nM | GI50 (UO-31 [14]): 549 nM | LC50 (SNB-19): 37600 nM | LC50 (HCT-116): 3810 nM | LC50 (SK-MEL-2 [15]): 37000 nM | GI50 (NCI-H23): 1250 nM | LC50 (PC-3): > 100000 nM | LC50 (COLO 205): 5200 nM | LC50 (A498): 4830 nM | LC50 (SF-268): 12200 nM | GI50 (NCI-H522): 173 nM | LC50 (UO-31 [16]): 66700 nM | GI50 (SF-295 [17]): 1060 nM | GI50 (HT-29): 325 nM | LC50 (HCT-15): 42800 nM | LC50 (OVCAR-4): 18300 nM | GI50 (Malme-3M [18]): 279 nM | GI50 (LOX IMVI [19]): 438 nM | LC50 (MCF7): > 100000 nM | GI50 (SK-MEL-2 [20]): 614 nM | LC50 (NCI-H460 [21]): 42700 nM | GI50 (KM12): 1290 nM | LC50 (T47D [22]): 7630 nM | LC50 (MDA-MB-435): 30800 nM | LC50 (UACC-257 [23]): > 100000 nM | LC50 (OVCAR-3): 7330 nM | GI50 (SK-OV-3 [24]): 1170 nM | GI50 (SNB-75 [25]): 924 nM | LC50 (LOX IMVI [26]): 4120 nM | LC50 (BT-549 [27]): > 100000 nM | GI50 (BT-549 [28]): 2110 nM | LC50 (SF-295 [29]): > 100000 nM | GI50 (UACC-257 [30]): 1350 nM | LC50 (NCI-H226 [31]): 71400 nM | LC50 (SK-MEL-28 [32]): 24500 nM | LC50 (CAKI-1): 34700 nM | IC50 (Histone deacetylase): 62 nM | LC50 (ACHN): 5860 nM | LC50 (DU-145): > 100000 nM | GI50 (SR): 385 nM | GI50 (OVCAR-8): 232 nM | LC50 (SK-OV-3 [33]): 21800 nM | GI50 (RXF 393): 1410 nM | GI50 (A549): 1470 nM | LC50 (SF-539): 4610 nM
